Measured values: ChEMBL document CHEMBL3352478, “Novel benzopsoralen analogues: synthesis, biological activity and molecular docking studies” (2014)

How the values were obtained:
[1] = system: MDA-MB-231; test: Antiproliferative activity against human MDA-MB-231 cells after 48 hrs by MTS assay; assay type: functional; settings: MDA-MB-231, 48 h
In short: (§1)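 Cells were grown in DMEM with 1% penicillin/streptomycin and FBS (10% for MDA-MB-231, 15% for TCC-SUP). At 1×10^4 cells/mL, cells were exposed for 48 h to five compound concentrations freshly diluted from DMSO stocks (final DMSO <1%). MTS reagent was then added for 2 h at 37 °C, 5% CO2, and absorbance read at 490 nm. Viability was taken as % of control and GI50 read from dose-response curves; 3 independent cultures, 4 wells per concentration.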

[2] = Antiproliferative activity against human TCCSUP cells after 48 hrs by MTS assay; assay type: functional; settings: TCC-SUP; in short: as §1

GI50 [1] [nM]	Structure (SMILES)	GI50 [2] [nM]
82	Cc1c(Cl)c(=O)oc2cc3c(cc12)oc1ccccc13	243
198	CCOC(=O)/C=C/n1c2ccccc2c2cc(O)ccc21	25
421	Cc1c(Cl)c(=O)oc2cc3[nH]c4ccccc4c3cc12	149
460	Cc1c(Cl)c(=O)oc2c1ccc1c3ccccc3sc12	311
49	Cc1cc(=O)oc2c1ccc1c3ccccc3sc12	253
